Data published in PMC2813939 (Neuropsychopharmacology : official publication of the …, 2009).
Where “and” joins values, the source holds several entries; their conditions need not be identical. Equal values may be shown once. Read-outs that look alike come from different tables or passages of the source. Values belong to the compound of their own block, whether it stands above or below them.

How the values were obtained:
GRK2 = experiment: Western blot of tetracycline-induced GRK2 expression in triple-transfected cells; assay type: cell-based, bovine; settings: tetracycline 1 μg/ml 24 h; triple-transfected cells vs untreated cells; n=3
Summary of the method: (§1)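 T-REx-293 cells stably triple-transfected with D2S receptor, tetracycline-inducible GRK2 and arrestin3; tetracycline 1 μg/ml (final) or vehicle 24 h at 36 °C. Lysed in 1% dodecyl maltopyranoside/PBS with protease inhibitors and N-ethylmaleimide; 20 μg protein run on 7.5% SDS-PAGE, PVDF. Rabbit polyclonal primaries 1 h RT (anti-GRK2 1:1000; anti-arrestin3 1:500), HRP anti-rabbit 1:15,000; ECL-Plus imaging and quantitation; % increase versus untreated cells.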

arrestin3 = assay type: cell-based, rat; settings: tetracycline 1 μg/ml 24 h; triple-transfected cells vs untreated cells; n=2
Summary of the method: as §1

[1] = target: T1, human D2 receptor (short isoform, D2S) (Homo sapiens, UniProt P14416); experiment: cell-based; assay type: binding
T1 sequence (P14416 1-414 isoform P14416-2): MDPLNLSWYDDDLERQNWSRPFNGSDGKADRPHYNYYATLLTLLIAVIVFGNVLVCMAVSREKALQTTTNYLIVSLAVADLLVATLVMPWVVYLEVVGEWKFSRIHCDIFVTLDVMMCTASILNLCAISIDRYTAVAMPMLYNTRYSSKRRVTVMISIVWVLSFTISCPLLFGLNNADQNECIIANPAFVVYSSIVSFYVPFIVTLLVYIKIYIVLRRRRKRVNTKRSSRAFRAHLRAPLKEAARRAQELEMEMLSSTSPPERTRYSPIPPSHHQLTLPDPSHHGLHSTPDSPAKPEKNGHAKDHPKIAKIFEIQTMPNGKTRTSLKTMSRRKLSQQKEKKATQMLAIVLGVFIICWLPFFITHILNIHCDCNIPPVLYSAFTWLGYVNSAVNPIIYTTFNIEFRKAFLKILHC

[2] = cited from earlier work
[3] = target: T1, human D2 receptor (short isoform, D2S); assay type: binding
[4] = target: T1, human D2 receptor (short isoform, D2S); assay type: binding; remark: listed apart in the source
[5] = read-out: Internalized D2 receptor (Q+/MTSET+) KI(i)
[6] = read-out: Surface D2 receptor (Q-/MTSET-) KI(s)
[7] = internalized (Q+/MTSET+) vs surface (Q-/MTSET-)

Structure (SMILES): CN(C)[C@@H]1C(O)=C(C(N)=O)C(=O)[C@@]2(O)C(O)=C3C(=O)c4c(O)cccc4[C@@](C)(O)[C@H]3C[C@@H]12 [Tetracycline]
- increase in GRK2 expression (GRK2): 190 ± 24%
- increase in arrestin3 expression (arrestin3): 538 ± 75%

- Ki [1, 5]: 0.23 ± 0.11 nM
- Ki [1, 6]: 0.19 ± 0.05 nM
Structure (SMILES): CCN1CCC[C@H]1CNC(=O)c1c(OC)ccc(I)c1O [IBZM]

Structure (SMILES): CC[11CH2]N1CCc2cccc3c2C1Cc1ccc(O)c(O)c1-3 (single isomer, unassigned; (-)) [NPA, (-)-N-[11C]propyl-norapomorphine]
- Lipophilicity (Log P) ([2]; ref Wilson et al, 2005): 2.5 ^d†

- [3H]NMSP binding remaining, % of the total binding [3]: 10%
Structure (SMILES): C[N+](C)(C)CCSS(C)(=O)=O.[Br-] [MTSET, [2-(trimethylammonium)ethyl] methanethiosulfonate bromide]

- Affinity shift Ki(i)/Ki(s) [1, 7]: 3.0
- Ki [1, 5]: 0.09 ± 0.02 nM
- Ki [1, 6]: 0.03 ± 0.01 nM
Structure (SMILES): CCN1CCC[C@H]1CNC(=O)c1cc(Br)cc(OC)c1OC [FLB 457]
- Lipophilicity (Log kw) ([2]; ref Loc'h et al, 1996): 1.9 ^b‡

- increase in the Ki at internalized receptors (decrease in affinity) [1]: about 2 fold
Structure (SMILES): CCN1CCC[C@H]1CNC(=O)c1c(O)c(Cl)cc(Cl)c1OC [Raclopride]

Structure (SMILES): CCCN1CCOC2c3cc(O)ccc3CCC21 (single isomer, unassigned; (+)) [PHNO, (+)-4-propyl-3,4,4a,5,6,10b-hexahydro-2H-naphtho[1,2-b][1,4]oxazin-9-ol]
- Lipophilicity (Log P) ([2]; ref Wilson et al, 2005): 2.1 ^d†

- Affinity shift Ki(i)/Ki(s) [1, 7]: 1.2
Structure (SMILES): CCN1CCC[C@H]1CNC(=O)c1c(OC)ccc([123I])c1O [IBZM]
- Lipophilicity (Log P) ([2]; ref Laruelle, 2000): 2.8 ^a†

- fraction of D2 receptors on the surface [1]: 80.9%
- fraction of D2 receptors on the surface (high affinity) [1]: 85.8% and 43.1%
- fraction of D2 receptors with high affinity [4]: 90% and 55% and 89.9%
Structure (SMILES): CCN1CCCC1CNC(=O)c1cc(S(N)(=O)=O)ccc1OC (stereo not drawn) [Sulpiride]

- Ki ([1]; Internalized D2 receptor (Q+/MTSET+) KI(i)): 0.92 ± 0.31 nM
- Ki ([1]; Surface D2 receptor (Q-/MTSET-) KI(s)): 0.32 ± 0.06 nM
- Affinity shift Ki(i)/Ki(s) [1, 7]: 2.9
Structure (SMILES): C=CCN1CCC[C@H]1CNC(=O)c1cc(CCCF)cc(OC)c1OC [Fallypride]
- Lipophilicity (Log P) ([2]; ref Laruelle, 2000): 2.4 ^a†

- Affinity shift Ki(i)/Ki(s) [1]: 2.4
Structure (SMILES): CCN1CCC[C@H]1CNC(=O)c1cc(I)cc(OC)c1OC [Epidepride]
- Lipophilicity (Log kw) ([2]; ref Kessler et al, 1991): 2.1 ^c‡

Structure (SMILES): CN1CN(c2ccccc2)C2(CCN(CCCC(=O)c3ccc(F)cc3)CC2)C1=O [NMSP, N-methylspiperone]
- Lipophilicity (Log P) ([2]; ref Laruelle, 2000): 3.3 ^a†
